From ChEMBL document CHEMBL3112415, “Novel hybrid selenosulfonamides as potent antileishmanial agents” (Eur J Med Chem, 2014)

Tests used:
[1] = Selectivity index, ratio of IC50 for human THP1 cells to IC50 for axenic amastigote stage of Leishmania infantum; format: toxicity, cell-based, THP-1; conditions: read-out: Ratio IC50
Procedure, shortened: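 SI computed as THP-1 IC50 (24 h PI-exclusion flow cytometry) divided by IC50 against L. infantum amastigotes.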

Leishmania infantum [2] = assay: Leishmanicidal activity against axenic amastigote stage of Leishmania infantum after 24 hrs by propidium iodide staining-based flow cytometric analysis; format: functional, organism-based
Procedure, shortened: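 Axenic amastigotes maintained at pH 5.4, 37 °C in medium with citric acid, sodium bicarbonate, MES, hemin and gentamicin; miltefosine and edelfosine as standards; at least three independent experiments; IC50 values.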

THP-1 = assay: Cytotoxicity against human THP1 cells after 24 hrs by propidium iodide staining-based flow cytometric analysis; format: cell-based; conditions: THP-1, 24 h
Procedure, shortened: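 THP-1 cells grown in RPMI-1640 with 10% heat-inactivated FCS, 1 mM HEPES, 2 mM glutamine, 1 mM pyruvate, pH 7.2, 37 °C, 5% CO2; treated in log phase at 4 × 10⁵ cells/mL for 24 h at 37 °C, 5% CO2. Viability by flow cytometry with propidium iodide exclusion; IC50 reported.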

Leishmania infantum [3] = assay: Leishmanicidal activity against amastigote stage of Leishmania infantum expressing GFP infected in human THP1 cells after 48 hrs by flow cytometric analysis; format: functional, organism-based; conditions: THP-1, 48 h
Procedure, shortened: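 THP-1 cells seeded at 120.000 cells/mL, differentiated to macrophages for 24 h with 10 ng/mL PMA in RPMI-1640, then infected with 1.2 × 10⁶ eGFP-expressing amastigotes per well; free parasites removed after 4 h. After 48 h drug treatment, cells washed with PBS, detached with TrypLE, and infection rate read by flow cytometry.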

## O=S(=O)(Nc1ccc([Se][Se]c2ccc(NS(=O)(=O)c3ccccc3)cc2)cc1)c1ccccc1
[1]
  selectivity ratio: 7.3
Leishmania infantum [2]
  IC50: 1.64 µM
THP-1
  IC50: 11.9 µM

## Cc1ccc(S(=O)(=O)Nc2ccc([Se][Se]c3ccc(NS(=O)(=O)c4ccc(C)cc4)cc3)cc2)cc1
[1]
  selectivity ratio: > 18
Leishmania infantum [2]
  IC50: 1.4 µM
Leishmania infantum [3]
  IC50: 4.1 µM
THP-1
  IC50: > 25 µM

## COc1ccc(S(=O)(=O)Nc2ccc([Se][Se]c3ccc(NS(=O)(=O)c4ccc(OC)cc4)cc3)cc2)cc1
[1]
  selectivity ratio: 14
Leishmania infantum [2]
  IC50: 1.3 µM
THP-1
  IC50: 18.1 µM

## N#Cc1ccc(S(=O)(=O)Nc2ccc([Se][Se]c3ccc(NS(=O)(=O)c4ccc(C#N)cc4)cc3)cc2)cc1
[1]
  selectivity ratio: 2
Leishmania infantum [2]
  IC50: 1.76 µM
THP-1
  IC50: 3.6 µM

## O=[N+]([O-])c1ccc(S(=O)(=O)Nc2ccc([Se][Se]c3ccc(NS(=O)(=O)c4ccc([N+](=O)[O-])cc4)cc3)cc2)cc1
[1]
  selectivity ratio: 4.6
Leishmania infantum [2]
  IC50: 3.74 µM
THP-1
  IC50: 17.1 µM

## O=S(=O)(Nc1ccc([Se][Se]c2ccc(NS(=O)(=O)c3ccc(C(F)(F)F)cc3)cc2)cc1)c1ccc(C(F)(F)F)cc1
[1]
  selectivity ratio: 9.5
Leishmania infantum [2]
  IC50: 2.01 µM
THP-1
  IC50: 19.1 µM

## O=S(=O)(Nc1ccc([Se][Se]c2ccc(NS(=O)(=O)c3ccc(F)cc3)cc2)cc1)c1ccc(F)cc1
[1]
  selectivity ratio: > 17
Leishmania infantum [2]
  IC50: 1.47 µM
Leishmania infantum [3]
  IC50: 2.8 µM
THP-1
  IC50: > 25 µM

## O=S(=O)(Nc1ccc([Se][Se]c2ccc(NS(=O)(=O)c3ccc(Cl)cc3)cc2)cc1)c1ccc(Cl)cc1
[1]
  selectivity ratio: > 7
Leishmania infantum [2]
  IC50: 3.63 µM
THP-1
  IC50: > 25 µM

## O=S(=O)(Nc1ccc([Se][Se]c2ccc(NS(=O)(=O)c3ccc(Br)cc3)cc2)cc1)c1ccc(Br)cc1
[1]
  selectivity ratio: 2
Leishmania infantum [2]
  IC50: 2.8 µM
THP-1
  IC50: 5.2 µM

## O=S(=O)(Nc1ccc([Se][Se]c2ccc(NS(=O)(=O)c3ccccc3F)cc2)cc1)c1ccccc1F
[1]
  selectivity ratio: 10.7
Leishmania infantum [2]
  IC50: 1.66 µM
THP-1
  IC50: 17.8 µM

## O=S(=O)(Nc1ccc([Se][Se]c2ccc(NS(=O)(=O)c3ccccc3Cl)cc2)cc1)c1ccccc1Cl
[1]
  selectivity ratio: 15
Leishmania infantum [2]
  IC50: 1.17 µM
THP-1
  IC50: 17.4 µM

## O=S(=O)(Nc1ccc([Se][Se]c2ccc(NS(=O)(=O)c3ccc(-c4ccccc4)cc3)cc2)cc1)c1ccc(-c2ccccc2)cc1
[1]
  selectivity ratio: > 2
Leishmania infantum [2]
  IC50: 13.8 µM
THP-1
  IC50: > 25 µM

## O=S(=O)(Nc1ccc([Se][Se]c2ccc(NS(=O)(=O)c3ccc4ccccc4c3)cc2)cc1)c1ccc2ccccc2c1
[1]
  selectivity ratio: > 4.4
Leishmania infantum [2]
  IC50: 5.65 µM
THP-1
  IC50: > 25 µM

## O=S(=O)(Nc1ccc([Se][Se]c2ccc(NS(=O)(=O)c3cccc4cccnc34)cc2)cc1)c1cccc2cccnc12
[1]
  selectivity ratio: > 30
Leishmania infantum [2]
  IC50: 0.83 µM
Leishmania infantum [3]
  IC50: 6.2 µM
THP-1
  IC50: > 25 µM

## O=S(=O)(Nc1ccc([Se][Se]c2ccc(NS(=O)(=O)c3cccs3)cc2)cc1)c1cccs1
[1]
  selectivity ratio: 5.6
Leishmania infantum [2]
  IC50: 1.54 µM
THP-1
  IC50: 8.6 µM

## Cn1ccnc1S(=O)(=O)Nc1ccc([Se][Se]c2ccc(NS(=O)(=O)c3nccn3C)cc2)cc1
[1]
  selectivity ratio: 4
Leishmania infantum [2]
  IC50: 1.05 µM
THP-1
  IC50: 4.4 µM

## CCCCCCCCCCCCCCCCCCOCC(COP(=O)([O-])OCC[N+](C)(C)C)OC (stereo not given) [EDELFOSINE]
[1]
  selectivity ratio: 6
Leishmania infantum [3]
  IC50: 3.1 µM
THP-1
  IC50: 4.9 µM

## CCCCCCCCCCCCCCCCOP(=O)([O-])OCC[N+](C)(C)C [MILTEFOSINE]
[1]
  selectivity ratio: 7
